From paper PMC10330157 (Clinical cancer research : an official journal of the …, 2023)
“Also recorded” adds a separate entry of the source.

Legend:
[1] = tested on: patients with other hematologic malignancies (NHL, MM, myeloid malignancy, HCL, Castleman disease); test: Phase 1 trial: antitumor response in patients without CLL/SLL; format: in vivo, human
Summary of the method: (§1)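 Patients took the oral test compound once daily in 28-day cycles. Disease was assessed at baseline and then every 8 weeks from Cycle 3, using disease-specific scans, bone marrow biopsy/aspirate and hematologic and biochemical labs. MRD was checked in peripheral blood in patients reaching CR. ORR was reported with 95% CI, and missing data were not imputed.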

patients with CLL/SLL = test: Absolute lymphocyte count; format: in vivo, human; conditions: for Mean decrease in ALC: 23 patients with CLL/SLL
Summary of the method: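 Adults with R/R CLL/SLL took the test compound orally once daily in 28-day cycles. ALC was tracked from ramp-up D1 to C1D1 and to C2D1. A subset with baseline mean ALC > 25 × 10³/μL was evaluated separately.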

[2] = Phase 1 first-in-human trial: safety and tolerability; format: in vivo
Summary of the method: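 In an open-label, non-randomized dose escalation, the test compound was given orally once daily for 28-day cycles at 20–1,200 mg. Cohorts started as single patients, with intrapatient escalation allowed. The primary endpoints were DLT and MTD. Patients were hospitalized during ramp-up, with oral antihyperuricemic agents and hydration ≥ 72 h before the first dose plus IV hydration. AEs were counted once per patient. The safety population was all patients receiving ≥ 1 dose, analysed descriptively.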

[3] = Clinical plasma pharmacokinetics; format: in vivo, human
Summary of the method: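 Oral test compound was given once daily at doses of 20 to 1,200 mg. Plasma levels were measured by LC-MS/MS (LLOQ 5 ng/mL). Cmax, AUC0-24h and accumulation ratio came from noncompartmental analysis.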

[4] = tested on: patients with relapsed or refractory CLL/SLL; test: Phase 1 trial: antitumor response in patients with R/R CLL/SLL; format: in vivo, human
Summary of the method: as §1

[5] = cited from earlier work
[6] = Castleman disease, evaluable n = 1
[7] = Myeloid malignancy (AML, MDS), evaluable n = 2
[8] = Non-CLL/SLL overall, evaluable n = 28
[9] = single oral administration, 50 mg, 1 subject
[10] = single oral administration, 100 mg, 1 subject
[11] = single oral administration, 200 mg, 2 subjects, Mean ± SD
[12] = single oral administration, 400 mg, 8 subjects, Mean ± SD
[13] = single oral administration, 600 mg, 7 subjects, Mean ± SD
[14] = single oral administration, 800 mg, 7 subjects, Mean ± SD
[15] = single oral administration, 1,000 mg, 6 subjects, Mean ± SD
[16] = single oral administration, 1,200 mg, 6 subjects, Mean ± SD

O=C(NS(=O)(=O)c1ccc(NC[C@H]2COCCO2)c([N+](=O)[O-])c1)c1ccc(N2CCN(CC3=C(c4ccc(Cl)cc4)CC4(CCC4)CC3)CC2)cc1Oc1cnc2[nH]ccc2c1 [lisaftoclax]
Clinical benefit, patients ([1]; 28 evaluable patients without CLL/SLL): 50.0% | Best response MR [1, 6]: 0 (0) no. (%) | Best response PD [1, 6]: 0 (0) no. (%) | Best response PR [1, 6]: 0 (0) no. (%) | Best response SD [1, 6]: 1 (100.0) no. (%) | Clinical benefit rate [1, 6]: 1 (100.0) no. (%) | ORR [1, 6]: 0 (0) no. (%) | Best response MR ([1]; HCL, evaluable n = 1): 0 (0) no. (%) | Best response PD ([1]; HCL, evaluable n = 1): 0 (0) no. (%) | Best response PR ([1]; HCL, evaluable n = 1): 0 (0) no. (%) | Best response SD ([1]; HCL, evaluable n = 1): 1 (100.0) no. (%) | Clinical benefit rate ([1]; HCL, evaluable n = 1): 1 (100.0) no. (%) | ORR ([1]; HCL, evaluable n = 1): 0 (0) no. (%) | Best response PD ([1]; MM, evaluable n = 11): 7 (63.6) no. (%) | Best response SD ([1]; MM, evaluable n = 11): 2 (18.2) no. (%) | Clinical benefit rate ([1]; MM, evaluable n = 11): 4 (36.4) no. (%) | ORR ([1]; MM, evaluable n = 11): 1 (9.1) no. (%) | Best response MR [1, 7]: 0 (0) no. (%) | Best response PD [1, 7]: 2 (100.0) no. (%) | Best response PR [1, 7]: 0 (0) no. (%) | Best response SD [1, 7]: 0 (0) no. (%) | Clinical benefit rate [1, 7]: 0 (0) no. (%) | ORR [1, 7]: 0 (0) no. (%) | Best response PD ([1]; NHL, evaluable n = 13): 5 (38.5) no. (%) | Best response PR ([1]; NHL, evaluable n = 13): 0 (0) no. (%) | Best response SD ([1]; NHL, evaluable n = 13): 7 (53.8) no. (%) | Clinical benefit rate ([1]; NHL, evaluable n = 13): 8 (61.5) no. (%) | ORR ([1]; NHL, evaluable n = 13): 0 (0) no. (%) | Best response MR [1, 8]: 2 (7.1) no. (%) | Best response PD [1, 8]: 14 (50.0) no. (%) | Best response PR [1, 8]: 1 (3.6) no. (%) | Best response SD [1, 8]: 11 (39.3) no. (%) | Clinical benefit rate [1, 8]: 14 (50.0) no. (%) | ORR [1, 8]: 1 (3.6) no. (%) | Median time to 50% ALC reduction (patients with CLL/SLL; 5 patients with higher risk of TLS): 3 (range, 2-4) days | Mean decrease in ALC (patients with CLL/SLL; from ramp-up D1 to C1D1): 69.4% | Mean decrease in ALC (patients with CLL/SLL; from ramp-up Day 1 to C2D1 (completion of first cycle)): 92.8% | Grade 3 or 4 treatment-emergent increased lipase, patients ([2]; 23 patients with CLL/SLL): 13.0% | Grade 3 or 4 treatment-emergent neutropenia, patients ([2]; 23 patients with CLL/SLL): 26.1% | Treatment-related neutropenia, patients ([2]; 23 patients with CLL/SLL): 26.1% | Anemia, treatment-emergent adverse event ([2]; N = 52, Grade 3/4): 5 (9.6) no. (%) | Constipation, treatment-emergent adverse event ([2]; N = 52, Grade 3/4): 1 (1.9) no. (%) | Diarrhea, treatment-emergent adverse event ([2]; N = 52, Grade 3/4): 1 (1.9) no. (%) | Fatigue, treatment-emergent adverse event ([2]; N = 52, Grade 3/4): 1 (1.9) no. (%) | Headache, treatment-emergent adverse event ([2]; N = 52, Grade 3/4): 2 (3.8) no. (%) | Hypokalemia, treatment-emergent adverse event ([2]; N = 52, Grade 3/4): 1 (1.9) no. (%) | Nausea, treatment-emergent adverse event ([2]; N = 52, Grade 3/4): 2 (3.8) no. (%) | Neutropenia, treatment-emergent adverse event ([2]; N = 52, Grade 3/4): 11 (21.2) no. (%) | Peripheral edema, treatment-emergent adverse event ([2]; N = 52, Grade 3/4): 2 (3.8) no. (%) | Thrombocytopenia, treatment-emergent adverse event ([2]; N = 52, Grade 3/4): 7 (13.5) no. (%) | Anemia, treatment-emergent adverse event ([2]; N = 52, any grade): 15 (28.8) no. (%) | Arthralgia, treatment-emergent adverse event ([2]; N = 52, any grade): 8 (15.4) no. (%) | Constipation, treatment-emergent adverse event ([2]; N = 52, any grade): 13 (25.0) no. (%) | Diarrhea, treatment-emergent adverse event ([2]; N = 52, any grade): 25 (48.1) no. (%) | Fatigue, treatment-emergent adverse event ([2]; N = 52, any grade): 18 (34.6) no. (%) | Headache, treatment-emergent adverse event ([2]; N = 52, any grade): 11 (21.2) no. (%) | Hypokalemia, treatment-emergent adverse event ([2]; N = 52, any grade): 9 (17.3) no. (%) | Nausea, treatment-emergent adverse event ([2]; N = 52, any grade): 16 (30.8) no. (%) | Neutropenia, treatment-emergent adverse event ([2]; N = 52, any grade): 14 (26.9) no. (%) | Peripheral edema, treatment-emergent adverse event ([2]; N = 52, any grade): 9 (17.3) no. (%) | Thrombocytopenia, treatment-emergent adverse event ([2]; N = 52, any grade): 15 (28.8) no. (%) | Vomiting, treatment-emergent adverse event ([2]; N = 52, any grade): 12 (23.1) no. (%) | Tumor lysis syndrome (TLS), clinical or laboratory ([2]; daily dose ramp-up, doses up to 1,200 mg): no evidence of tumor lysis syndrome; also recorded: no evidence of clinical or laboratory TLS; also recorded: no patient with CLL/SLL in this study has experienced TLS; also recorded: no clinical or laboratory evidence of TLS | Dose-limiting toxicity (DLT) ([2]; doses of up to 1,200 mg): not reached; also recorded: no dose-limiting toxicities | Changes in platelet counts ([2]; in contrast to navitoclax): did not elicit clinically significant changes in platelet counts | Neutropenic sequelae, such as fever and infection ([2]; in vivo): not observed | Maximum tolerated dose (MTD) ([2]; oral once daily, 20 mg to 1,200 mg, 52 patients): not reached | Steady-state mean (CV%) AUC0-24h ([3]; 400 mg): 10,130 (40%) ng•h/mL | Steady-state mean (CV%) Cmax ([3]; 400 mg): 981 (43%) ng/mL | Accumulation ratio ([3]; multiple oral daily dosing): approximately 1 | AUC0-24 [3, 9]: 261 ng·h/mL | Cmax [3, 9]: 39.1 ng/mL | T1/2 [3, 9]: 2.84 h | Tmax [3, 9]: 3 h | AUC0-24 [3, 10]: 1800 ng·h/mL | Cmax [3, 10]: 229 ng/mL | T1/2 [3, 10]: 3.85 h | Tmax [3, 10]: 6 h | AUC0-24 [3, 11]: 2410 ± 370 ng·h/mL | Cmax [3, 11]: 294 ± 4 ng/mL | T1/2 [3, 11]: 3.84 ± 0.16 h | Tmax ([3]; single oral administration, 200 mg, 2 subjects, Median (range)): 4 (4~4) h | AUC0-24 [3, 12]: 6850 ± 2910 ng·h/mL | Cmax [3, 12]: 822 ± 334 ng/mL | T1/2 [3, 12]: 4.43 ± 0.57 h | Tmax ([3]; single oral administration, 400 mg, 8 subjects, Median (range)): 6 (4~8) h | AUC0-24 [3, 13]: 7810 ± 2840 ng·h/mL | Cmax [3, 13]: 761 ± 298 ng/mL | T1/2 [3, 13]: 4.68 ± 1.03 h | Tmax ([3]; single oral administration, 600 mg, 7 subjects, Median (range)): 6 (4~8) h | AUC0-24 [3, 14]: 7250 ± 2240 ng·h/mL | Cmax [3, 14]: 982 ± 384 ng/mL | T1/2 [3, 14]: 4.34 ± 0.53 h | Tmax ([3]; single oral administration, 800 mg, 7 subjects, Median (range)): 4 (4~6) h | AUC0-24 [3, 15]: 18300 ± 13100 ng·h/mL | Cmax [3, 15]: 1690 ± 1220 ng/mL | T1/2 [3, 15]: 6.10 ± 1.52 h | Tmax ([3]; single oral administration, 1,000 mg, 6 subjects, Median (range)): 8 (6~8) h | AUC0-24 [3, 16]: 12300 ± 4820 ng·h/mL | Cmax [3, 16]: 1200 ± 480 ng/mL | T1/2 [3, 16]: 4.86 ± 1.01 h | Tmax ([3]; single oral administration, 1,200 mg, 6 subjects, Median (range)): 6 (3~8) h | ORR in patients with BTKi-intolerant disease ([4]; 4 out of 5 evaluable patients): 80.0% | Best response MR ([4]; CLL/SLL, evaluable n = 22): 0 (0) no. (%) | Best response PD ([4]; CLL/SLL, evaluable n = 22): 0 (0) no. (%) | Best response PR ([4]; CLL/SLL, evaluable n = 22): 14 (63.6) no. (%) | Best response SD ([4]; CLL/SLL, evaluable n = 22): 8 (36.4) no. (%) | ORR ([4]; CLL/SLL, evaluable n = 22): 14 (63.6) no. (%) | PR (ORR) in patients with del(17p)/TP53 mutation ([4]; CLL/SLL, 2/3): 66.7% | PR in patients with IGHV unmutated ([4]; CLL/SLL, 8/10): 80.0% | Patients with ≥ 70% reductions in nodal and/or splenic size ([4]; CLL/SLL, 9 of 21 patients): 42.9% | Patients achieving PR among 4 patients who relapsed to prior BTKi ([4]; after 2 cycles of treatment): 1 patient | Complete response (CR) ([4]; all patients): No patient experienced a CR | Median time to response ([4]; patients with R/R CLL/SLL): 2 (range, 2-8) cycles

CC1(C)CCC(CN2CCN(c3ccc(C(=O)NS(=O)(=O)c4ccc(NCC5CCOCC5)c([N+](=O)[O-])c4)c(Oc4cnc5[nH]ccc5c4)c3)CC2)=C(c2ccc(Cl)cc2)C1 [venetoclax]
Patients with grade 3/4 neutropenia who may require G-CSF support or dose reductions [5]: ~ 75% | Recipients experiencing infection [5]: 72% | Grade ≥ 2 diarrhea, recipients ([5]; real-world-evidence studies): up to 18% | Grade ≥ 3 neutropenia, recipients ([5]; real-world-evidence studies): up to 47% | Grade ≥ 3 neutropenic fever, recipients ([5]; real-world-evidence studies): up to 13% | Grade ≥ 3 thrombocytopenia, recipients ([5]; real-world-evidence studies): up to 36% | TLS, recipients ([5]; real-world-evidence studies): up to 13.4%
